# Rows were chosen to be rich in hits. Some 1.2% of all compounds tested hit in one or more screens of this group.
# CAL PDZ FP-1 – CAL PDZ peptide-binding inhibitors, primary screen, biochemical, fluorescence polarization, Cer-tagged CAL PDZ, HTS. AID 504414, 2011. Golgi-associated PDZ and coiled-coil motif-containing protein (Homo sapiens), Q9HD26. inhibition, % at 20 µM. 330,000 tested, 0.02% active. purified CAL PDZ, TMR-peptide fluorescence polarization, 1 h;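 active = highest replicate inhibition of at least 40%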;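 note: plate controls were DMSO neutral control wells for no effect and unlabeled competitor peptide control wells for full effect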
#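 Test system: purified CerCALP PDZ construct; Compound dosing: one concentration, 20 µM compound; Also added: TMR-labelled reporter peptide T*-PRC34 bound in PDZ groove; Read-out: inhibition from polarization loss; Controls: unlabelled peptide and DMSO controls; Signal: FP readout, S and P plane fluorescence; Incubation: 1 h at RT.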
# ARNT-TACC3 inh – disruptors of ARNT/TACC3 protein interaction, primary screen, biochemical, AlphaScreen, single concentration; Transforming acidic coiled-coil-containing protein 3 (Homo sapiens), Q9Y6A5; AlphaScreen His-ARNT PAS-B/GST-TACC3 binding, luminescence; TACC3 fragment carries E629A point mutation; inhibition, % at 9.99 µM; 390,000 tested, 0.66% active; AID 623870, 2012;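 active = mean inhibition of replicates at least 50% and at least half of replicates each reaching 50%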;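 note: 0% = complete ARNT plus TACC3 wells and 100% = ARNT alone without TACC3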
# CAL PDZ FP-2 – untagged CAL PDZ binding inhibitors, primary screen, biochemical, fluorescence polarization, HTS; 300,000 tested, 0.92% active; AID 602252, 2012; purified CAL PDZ, TMR-peptide fluorescence polarization, 1 h; inhibition, % at 24.9 µM;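 active = mean inhibition of at least 30% with at least half of replicates also reaching 30%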;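 note: 0% = DMSO neutral control and 100% = excess unlabeled competitor peptide PRC23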
# Starred values were filed as active, the others as inactive; / = no result given.
SMILES,CAL PDZ FP-1,ARNT-TACC3 inh,CAL PDZ FP-2
C[C@@H]1CCCCO[C@H](CN(C)C(=O)Nc2ccc3c(c2)OCO3)[C@@H](C)CN([C@H](C)CO)C(=O)c2cc(NC(=O)NC3CCCCC3)ccc2O1,/,-3,/
O=C(CNc1ccccc1F)N/N=C/C1CC=CCC1 (stereo not given),-2,2,58*
O=C(N/N=C1\C/C(=N\NC(=O)c2ccncc2)c2ccccc21)c1ccncc1,1,67*,/
CN(CC(=O)NC1CCCC1)S(=O)(=O)c1cccc(Cl)c1,0,2,-5
Cc1cc(C)n(Cc2ccccc2Cl)n1,/,-4,41*
CC(C)NC(=O)Nc1ccc2c(c1)C(=O)N([C@@H](C)CO)C[C@@H](C)[C@H](CN(C)C(=O)Cc1ccccc1)OCCCC[C@@H](C)O2,/,1,/
CN(Cc1nc(-c2ccccc2)no1)C(=O)c1ccc2c(c1)OCO2,-3,-4,1
Cc1ccccc1NC(=O)Cn1c(=O)oc2ccccc21,-1,28,-5
COc1ccc2cc(S(=O)(=O)N3CCCC3)ccc2c1,-1,0,81*
O=C(O)c1cccc(OCCN2CCCC2=O)c1,0,-2,/
CC(=O)N(C)C[C@H]1Oc2cc(Br)ccc2S(=O)(=O)N([C@@H](C)CO)C[C@@H]1C,/,38,/
CCN(Cc1cnn(C)c1)C(=O)C1CCC(=O)N(CCc2ccc(OC)cc2)C1 (stereo not given),-1,-3,86*
CC1(OC(=O)CCc2ccccc2)C(=O)C=C2C=C(c3ccc(C#N)cc3)N(Cc3ccccc3)C=C2C1=O (stereo not given),1,-27,3
O=C(Nc1ccccc1F)N[C@@H]1CC[C@@H](CCNS(=O)(=O)c2ccccc2)O[C@H]1CO,/,-14,/
O=C(CSc1nc2ccccc2[nH]1)NCC1CCCO1 (stereo not given),-2,-5,40*
O=C(O)COc1ccccc1/C=C1\SC(=Nc2ccc(F)cc2)N(c2ccc(F)cc2)C1=O,-3,4,-2
O=C(N/N=C/c1ccccc1)C(O)c1ccccc1 (stereo not given),-4,4,/
CCCCn1nc(C(=O)N(CC(C)C)c2c(N)n(CCCC)c(=O)[nH]c2=O)c2ccccc2c1=O,-2,-2,-2
C[C@@H]1CN([C@H](C)CO)C(=O)c2cc(NC(=O)c3ccncc3)ccc2O[C@H]1CN(C)Cc1ccc(C(=O)O)cc1,/,24,/
COc1ccccc1N1CCN(Cc2ccc(OC)c(OC)c2OC)CC1,-1,3,1
Cc1ccc(N(CC(=O)NCCSCc2ccco2)S(C)(=O)=O)cc1,-2,-19,-5
CCOC(=O)CSc1nnc(-c2ccoc2C)n1-c1ccc(OCC)cc1,-2,-2,7
O=C(c1cc(COc2ccccc2)on1)N1CCCC(CN2CCOCC2)C1 (stereo not given),-1,1,53*
CNC(=O)NC(=O)Cn1nc2n(c1=O)-c1ccccc1SC2,0,-1,53*
C=CCSc1ncnc2c1oc1nc3c(cc12)COC(C)(C)C3,-1,-5,84*
SMILES,CAL PDZ FP-1,ARNT-TACC3 inh,CAL PDZ FP-2
CC(C)NC(=O)N(C)C[C@H]1Oc2ccc(NS(=O)(=O)c3ccc(Cl)cc3)cc2CC(=O)N([C@H](C)CO)C[C@H]1C,/,-6,/
Cc1ccccc1OCC(=O)Nc1ccccc1N1CCC(C)CC1,0,45*,2
COCCn1c(-c2ccc(OC)cc2)cnc1N,-2,45*,15
COc1ccc(NC(=O)CSc2cccc3cccnc23)c(OC)c1,-2,4,-3
Cc1[nH]c(C)c(S(=O)(=O)NCc2ccc(Cl)cc2)c1C(=O)N1CCCC1,-1,-5,-2
COCC(=O)N1[C@H](CO)[C@H]2c3ccccc3NC[C@H]21,/,-6,/
Cc1ccc(NC(=O)CSc2ccc(-c3cccnc3)nn2)cc1Cl,-1,-7,-6
CN(C)CCCNC(=S)Nc1ccc(Oc2ccccc2)cc1,1,2,61*
CN(CCOc1ccccc1)C(=O)c1ccc2c(c1)OCO2,0,1,62*
CCOC(=O)c1cc([N+](=O)[O-])sc1NC(=O)CC,0,1,1
C[C@@H]1CN([C@@H](C)CO)C(=O)Cc2cc(NC(=O)Cc3ccccc3)ccc2O[C@H]1CN(C)C(=O)Nc1ccc2c(c1)OCO2,/,-4,/
O=C(COC(=O)c1ccc(Cl)c(S(=O)(=O)NCc2ccccc2)c1)NCC1CCCO1 (stereo not given),0,-3,44*
CC(C)CSc1nnc(N)s1,-1,-6,58*
Nc1ccc(CCn2ccnc2)cc1,-3,63*,/
O=C(N[C@H]1CC[C@H](CCn2cc(-c3ccccc3)nn2)O[C@@H]1CO)c1ccccc1F,/,-7,/
CC(C)C(CCNCc1ccccn1)c1ccc(Cl)cc1 (stereo not given),1,12,6
CCCNC(=O)Nc1ccc2c(c1)OC[C@H](C)N(C(=O)C1CCC1)C[C@H](C)[C@H](OC)CN(C)C2=O,/,-10,/
Cc1nn(C)cc1NC(=O)C[C@H]1CC[C@H]2[C@@H](COc3ccc(NC(=O)C(C)C)cc3C(=O)N2C)O1,/,-33,/
CCc1ccc2oc(C(=O)N3CCN(C)CC3)cc(=O)c2c1,0,0,3
C[C@H](NC(=O)C[C@@H]1C[C@H]2c3cc(NC(=O)C4CCOCC4)ccc3O[C@H]2[C@@H](CO)O1)c1ccccc1,/,-4,/
O=C(c1ccc(N2CCCC2=O)cc1)N1CCN(c2ccccc2F)CC1,-1,2,56*
O=C(C[C@@H]1C[C@H]2c3cc(NC(=O)Nc4ccccc4)ccc3O[C@H]2[C@@H](CO)O1)NCc1ccccn1,/,3,/
CCC(CC)NC(=O)COC(=O)c1ccc(OCC(=O)Nc2ccccc2OC)c(OC)c1,1,-19,44*
C[C@@H]1CCCCO[C@H](CN(C)C(=O)NC2CCCCC2)[C@@H](C)CN([C@@H](C)CO)C(=O)c2cc(NC(=O)Cc3ccccc3)ccc2O1,/,-3,/
CCCn1c(SCC(=O)Nc2cc(Cl)ccc2Cl)n[nH]c1=O,-1,-4,52*
SMILES,CAL PDZ FP-1,ARNT-TACC3 inh,CAL PDZ FP-2
O=C(N/N=C/c1ccccn1)c1ccncc1,0,69*,/
O=C(NC[C@H]1N[C@H](CO)[C@H]1c1ccccc1)C1CC1,/,7,/
S=C(NCc1ccccn1)Nc1ccc(Cl)c(Cl)c1,0,/,-3
CCOC(=O)NCCOC(=O)Nc1ccc(Cl)cc1,-1,-2,0
CO[C@H]1CN(C)C(=O)c2cc(NC(=O)NC(C)C)ccc2OC[C@@H](C)N(CCC(F)(F)F)C[C@H]1C,/,-18,/
c1ccc(-c2nc(-c3ccccn3)no2)cc1,-3,4,0
CC1CC(C)C(=NNC(N)=O)C(C(O)CC2CCC(=O)NC2=O)C1 (stereo not given),1,1,51*
COc1ccc(/C=N/Nc2nnc(Cc3ccc(OC)c(OC)c3)c(=O)[nH]2)cc1OC,0,2,-3
O=C(COC(=O)c1ccc([N+](=O)[O-])o1)Nc1cccc(S(=O)(=O)N2CCOCC2)c1,0,10,-3
Cc1sc(NC(=O)CN2CCCC2)nc1-c1ccc2c(c1)CCN2C(=O)c1cccc(F)c1,-2,13,165*
OC1(C#CCCN2CCCCC2)c2ccccc2-c2ccccc21,12,-1,50*
CCC(=O)N(C)C[C@H]1Oc2cc(-c3cncnc3)ccc2S(=O)(=O)N([C@@H](C)CO)C[C@H]1C,/,-2,/

# Source: PubChem (Broad Institute)
